# Measured values from ChEMBL document CHEMBL1140069, “In vitro antifungal activity of polyfunctionalized 2-(hetero)arylquinolines prepared through imino Diels-Alder reactions” (2008).
# What was measured:
# Format in all cases: functional
# [1] = test system: Cryptococcus neoformans; test: Antimicrobial activity against Cryptococcus neoformans IM 00319 isolate at 50 ug/ml after 48 hrs
# Procedure, shortened: (§1)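 Percent growth inhibition in 96-well microplates. Compound stocks in DMSO (≤2%) were diluted in RPMI-1640 to final 100–6.25 µg/mL, and 100 µL inoculum was added (final 200 µL). Controls were a growth well (inoculum with matching DMSO, no compound) and a sterility well (no inoculum). Inhibition was calculated against growth and sterility wells.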
# [2] = test system: Candida albicans; test: Antimicrobial activity against Candida albicans C130 isolate at 25 ug/ml after 24 hrs
# Procedure, shortened: (§2)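 Growth-inhibition microplate test. Strains are grown on Sabouraud-chloramphenicol agar for 48 h at 30 °C, and inoculum is added to RPMI-1640 containing compound at a final 100–6.25, with DMSO ≤2%. Each strain has a growth control (same DMSO, no compound) and a sterility control.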
# [3] = test system: Candida albicans; test: Antimicrobial activity against Candida albicans C127 isolate at 6.25 ug/ml after 24 hrs; conditions: C127, 24 h; procedure, shortened: as §2
# [4] = test system: Candida albicans; test: Antimicrobial activity against Candida albicans C129 isolate at 12.5 ug/ml after 24 hrs; procedure, shortened: as §2
# [5] = test system: Candida parapsilosis; test: Antimicrobial activity against Candida parapsilosis C124 isolate at 6.25 ug/ml after 24 hrs; conditions: Lodderomyces parapsilosis; procedure, shortened: as §1
# [6] = test system: Cryptococcus neoformans; test: Antimicrobial activity against Cryptococcus neoformans IM 961951 isolate at 100 ug/ml after 48 hrs; procedure, shortened: as §1
# [7] = test system: Pichia kudriavzevii; test: Antimicrobial activity against Candida krusei C117 isolate at 100 ug/ml after 24 hrs; procedure, shortened: as §1
# [8] = test system: Trichophyton mentagrophytes; test: Antifungal activity against Trichophyton mentagrophytes ATCC 9972 after 48 hrs by broth microdilution technique; conditions: ATCC 9972, 48 h
# Procedure, shortened: (§3)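 CLSI broth microdilution: M-27 A2 for yeasts and M-38 A for filamentous fungi. Medium is RPMI-1640 buffered to pH 7.0 with MOPS. Compound is diluted twofold from 250 to 0.98, final DMSO ≤2%. Inoculum is 1–5 × 10³ CFU/mL. Plates are incubated at 35 °C in a moist, dark chamber and read visually at 48 h. MIC100 is the lowest concentration giving total growth inhibition versus drug-free control.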
# [9] = test system: Cryptococcus neoformans; test: Antimicrobial activity against Cryptococcus neoformans IM 972724 isolate at 6.25 ug/ml after 48 hrs
# Procedure, shortened: (§4)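 Clinical Cryptococcus isolates kept on Sabouraud-dextrose agar slopes; inoculum 1–5 × 10³ CFU/mL. Quinoline DMSO stocks were diluted in RPMI-1640 to final 100–6.25 µg/mL, with DMSO ≤2%. An equal volume of inoculum was added (200 µL per well). Run in triplicate.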
# [10] = test system: Candida parapsilosis; test: Antimicrobial activity against Candida parapsilosis C124 isolate at 50 ug/ml after 24 hrs; conditions: Lodderomyces parapsilosis; procedure, shortened: as §1
# [11] = test system: Cryptococcus neoformans; test: Antimicrobial activity against Cryptococcus neoformans IM 042074 isolate at 50 ug/ml after 48 hrs; procedure, shortened: as §1
# [12] = test system: Cryptococcus neoformans; test: Antimicrobial activity against Cryptococcus neoformans IM 042074 isolate at 6.25 ug/ml after 48 hrs; procedure, shortened: as §1
# [13] = test system: Pichia kudriavzevii; test: Antimicrobial activity against Candida krusei C117 isolate at 50 ug/ml after 24 hrs; procedure, shortened: as §1
# [14] = test system: Candida albicans; test: Antimicrobial activity against Candida albicans C126 isolate at 6.25 ug/ml after 24 hrs; procedure, shortened: as §2
# [15] = test system: Cryptococcus neoformans; test: Antimicrobial activity against Cryptococcus neoformans IM 983040 isolate at 12.5 ug/ml after 48 hrs; procedure, shortened: as §4
# [16] = test system: Cryptococcus neoformans; test: Antimicrobial activity against Cryptococcus neoformans IM 972751 isolate at 25 ug/ml after 48 hrs; procedure, shortened: as §4
# [17] = test system: Cryptococcus neoformans; test: Antimicrobial activity against Cryptococcus neoformans IM 031706 isolate at 50 ug/ml after 48 hrs; procedure, shortened: as §1
# [18] = test system: Cryptococcus neoformans; test: Antimicrobial activity against Cryptococcus neoformans IM 031706 isolate at 12.5 ug/ml after 48 hrs; procedure, shortened: as §1
# [19] = test system: Pichia kudriavzevii; test: Antimicrobial activity against Candida krusei C117 isolate at 12.5 ug/ml after 24 hrs; procedure, shortened: as §1
# [20] = test system: Cryptococcus neoformans; test: Antimicrobial activity against Cryptococcus neoformans IM 983040 isolate at 6.25 ug/ml after 48 hrs; procedure, shortened: as §4
# [21] = test system: Cryptococcus neoformans; test: Antimicrobial activity against Cryptococcus neoformans IM 983036 isolate at 25 ug/ml after 48 hrs; procedure, shortened: as §4
# [22] = test system: Cryptococcus neoformans; test: Antimicrobial activity against Cryptococcus neoformans IM 983040 isolate at 100 ug/ml after 48 hrs; procedure, shortened: as §4
# [23] = test system: Candida albicans; test: Antimicrobial activity against Candida albicans C127 isolate at 12.5 ug/ml after 24 hrs; conditions: C127, 24 h; procedure, shortened: as §2
# [24] = test system: Cryptococcus neoformans; test: Antimicrobial activity against Cryptococcus neoformans IM 031706 isolate at 100 ug/ml after 48 hrs; procedure, shortened: as §1
# [25] = test system: Candida albicans; test: Antimicrobial activity against Candida albicans ATCC 10231 at 100 ug/ml after 24 hrs; conditions: ATCC 10231, 24 h; procedure, shortened: as §2
# [26] = test system: Candida albicans; test: Antimicrobial activity against Candida albicans C128 isolate at 12.5 ug/ml after 24 hrs; procedure, shortened: as §2
# [27] = test system: Cryptococcus neoformans; test: Antimicrobial activity against Cryptococcus neoformans IM 983036 isolate at 6.25 ug/ml after 48 hrs; procedure, shortened: as §4
# [28] = test system: Cryptococcus neoformans; test: Antimicrobial activity against Cryptococcus neoformans IM 052470 isolate at 25 ug/ml after 48 hrs; procedure, shortened: as §1
# [29] = test system: Cryptococcus neoformans; test: Antimicrobial activity against Cryptococcus neoformans IM 052470 isolate at 6.25 ug/ml after 48 hrs; procedure, shortened: as §1
# [30] = test system: Cryptococcus neoformans; test: Antimicrobial activity against Cryptococcus neoformans ATCC 32264 at 25 ug/ml after 48 hrs; conditions: ATCC 32264, 48 h; procedure, shortened: as §1
# [31] = test system: Pichia kudriavzevii; test: Antimicrobial activity against Candida krusei C117 isolate at 25 ug/ml after 24 hrs; procedure, shortened: as §1
# [32] = test system: Cryptococcus neoformans; test: Antimicrobial activity against Cryptococcus neoformans IM 983040 isolate at 50 ug/ml after 48 hrs; procedure, shortened: as §4
# [33] = test system: Cryptococcus neoformans; test: Antimicrobial activity against Cryptococcus neoformans IM 052470 isolate at 100 ug/ml after 48 hrs; procedure, shortened: as §1
# [34] = test system: Candida tropicalis; test: Antimicrobial activity against Candida tropicalis C131 isolate at 25 ug/ml after 24 hrs; procedure, shortened: as §1
# [35] = test system: Candida albicans; test: Antimicrobial activity against Candida albicans C128 isolate at 25 ug/ml after 24 hrs; procedure, shortened: as §2
# [36] = test system: Cryptococcus neoformans; test: Antimicrobial activity against Cryptococcus neoformans IM 972724 isolate at 100 ug/ml after 48 hrs; procedure, shortened: as §4
# [37] = test system: Candida parapsilosis; test: Antimicrobial activity against Candida parapsilosis C124 isolate at 12.5 ug/ml after 24 hrs; conditions: Lodderomyces parapsilosis; procedure, shortened: as §1
# [38] = test system: Candida tropicalis; test: Antimicrobial activity against Candida tropicalis C131 isolate at 100 ug/ml after 24 hrs; procedure, shortened: as §1
# [39] = test system: Nannizzia gypsea; test: Antifungal activity against Microsporum gypseum C115 after 48 hrs by broth microdilution technique; procedure, shortened: as §3
# [40] = test system: Candida albicans; test: Antimicrobial activity against Candida albicans C128 isolate at 100 ug/ml after 24 hrs; procedure, shortened: as §2
# [41] = test system: Cryptococcus neoformans; test: Antimicrobial activity against Cryptococcus neoformans IM 031631 isolate at 12.5 ug/ml after 48 hrs; procedure, shortened: as §1
# [42] = test system: Cryptococcus neoformans; test: Antimicrobial activity against Cryptococcus neoformans IM 983036 isolate at 50 ug/ml after 48 hrs; procedure, shortened: as §4
# [43] = test system: Cryptococcus neoformans; test: Antimicrobial activity against Cryptococcus neoformans IM 042074 isolate at 100 ug/ml after 48 hrs; procedure, shortened: as §1
# [44] = test system: Candida albicans; test: Antimicrobial activity against Candida albicans C128 isolate at 50 ug/ml after 24 hrs; procedure, shortened: as §2
structure (smiles),measurement,setting,value
Cc1cc(-c2ccncc2)nc2ccccc12,inhibition at 50 µg/mL,[1],80%
same,inhibition at 25 µg/mL,[2],48%
same,inhibition at 6.25 µg/mL,[3],0%
same,inhibition at 12.5 µg/mL,[4],3%
same,inhibition at 6.25 µg/mL,[5],0%
same,inhibition at 100 µg/mL,[6],97%
same,inhibition at 100 µg/mL,[7],66%
same,MIC,[8],25 µg/mL
same,inhibition at 6.25 µg/mL,[9],0%
same,inhibition at 50 µg/mL,[10],5%
same,inhibition at 50 µg/mL,[11],87%
same,inhibition at 6.25 µg/mL,[12],68%
same,inhibition at 50 µg/mL,[13],3%
same,inhibition at 6.25 µg/mL,[14],0%
same,inhibition at 12.5 µg/mL,[15],0%
same,inhibition at 25 µg/mL,[16],9%
same,inhibition at 50 µg/mL,[17],69%
same,inhibition at 12.5 µg/mL,[18],41%
same,inhibition at 12.5 µg/mL,[19],0%
same,inhibition at 6.25 µg/mL,[20],0%
same,inhibition at 25 µg/mL,[21],45%
same,inhibition at 100 µg/mL,[22],45%
same,inhibition at 12.5 µg/mL,[23],0%
same,inhibition at 100 µg/mL,[24],100%
same,inhibition at 100 µg/mL,[25],100%
same,inhibition at 12.5 µg/mL,[26],0%
same,inhibition at 6.25 µg/mL,[27],0%
same,inhibition at 25 µg/mL,[28],53%
same,inhibition at 6.25 µg/mL,[29],0%
same,inhibition at 25 µg/mL,[30],100%
same,inhibition at 25 µg/mL,[31],0%
same,inhibition at 50 µg/mL,[32],34%
same,inhibition at 100 µg/mL,[33],99%
same,inhibition at 25 µg/mL,[34],60%
same,inhibition at 25 µg/mL,[35],0%
same,inhibition at 100 µg/mL,[36],74%
same,inhibition at 12.5 µg/mL,[37],0%
same,inhibition at 100 µg/mL,[38],100%
same,MIC,[39],25 µg/mL
same,inhibition at 100 µg/mL,[40],88%
same,inhibition at 12.5 µg/mL,[41],36%
same,inhibition at 50 µg/mL,[42],69%
same,inhibition at 100 µg/mL,[43],92%
same,inhibition at 50 µg/mL,[44],15%
c1ccc(-c2ccc3ccccc3n2)cc1 [2-PHENYLQUINOLINE],inhibition at 50 µg/mL,[1],34%
same,inhibition at 100 µg/mL,[6],45%
same,MIC,[8],25 µg/mL
same,inhibition at 6.25 µg/mL,[9],0%
same,inhibition at 50 µg/mL,[11],77%
same,inhibition at 6.25 µg/mL,[12],0%
same,inhibition at 12.5 µg/mL,[15],4%
same,inhibition at 25 µg/mL,[16],22%
same,inhibition at 50 µg/mL,[17],46%
same,inhibition at 12.5 µg/mL,[18],0%
same,inhibition at 6.25 µg/mL,[20],0%
same,inhibition at 25 µg/mL,[21],0%
same,inhibition at 100 µg/mL,[22],50%
same,inhibition at 100 µg/mL,[24],67%
same,inhibition at 100 µg/mL,[25],0%
same,inhibition at 6.25 µg/mL,[27],0%
same,inhibition at 25 µg/mL,[28],35%
same,inhibition at 6.25 µg/mL,[29],0%
same,inhibition at 25 µg/mL,[30],77%
same,inhibition at 50 µg/mL,[32],29%
same,inhibition at 100 µg/mL,[33],88%
same,inhibition at 100 µg/mL,[36],99%
same,MIC,[39],16 µg/mL
same,inhibition at 12.5 µg/mL,[41],5%
same,inhibition at 50 µg/mL,[42],12%
same,inhibition at 100 µg/mL,[43],84%
